# Source: ChEMBL document CHEMBL5724801, “EUbOPEN Chemogenomics Library - Multiplex” (2024)
# Values joined by “and” are separate entries in the source; they are usually repeats but may differ in a detail not shown here. Identical values can stand only once.
# System: U2OS
# Assay: Multiplex assay against U2OS
# Assay type: toxicity, cell-based
# Conditions: human
# How it was run: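 Cells were classed with CellPathfinder machine-learning gating, first as Hoechst high-intensity objects or normal cells, then (normal cells) as healthy, pyknosed or fragmented nuclei, and finally (pyknosed cells) as mitotic or apoptotic. Staining of live cells at seeding used Hoechst33342, BioTracker Green Microtubule Cytoskeleton Dye, MitoTracker Red and Annexin V Alexa Fluor 680, with imaging on a CQ1 microscope at 37°C and 5% CO2 after compound addition. Tubulin, mitochondrial-mass and membrane-permeability phenotypes are per cents of healthy-nucleus cells.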
# [1] = 12 h, 1 µM, compound concentration 1 uM
# [2] = 12 h, 10 µM, compound concentration 10 uM
# [3] = 24 h, 1 µM, compound concentration 1 uM
# [4] = 24 h, 10 µM, compound concentration 10 uM
# [5] = 48 h, 1 µM, compound concentration 1 uM
# [6] = 48 h, 10 µM, compound concentration 10 uM
compound,measurement,setting,value
COC[C@@H](c1ccc(C(F)(F)F)cc1)N1CCN(C2(C)CCN(C(=O)c3c(C)ncnc3C)CC2)C[C@@H]1C.O=C(O)/C=C\C(=O)O [VICRIVIROC MALEATE],Population Apoptotic (%),[1],82% and 81%
same,Population Fragmented Nuclei (%),[1],34% and 21%
same,Population Healthy Nuclei (%),[1],54% and 67%
same,Population Hoechst High Intensity Objects (%),[1],4% and 2%
same,Population Membrane Permeable-Phenotype (%),[1],8% and 11%
same,Population Mitochondria Different-Phenotype (%),[1],4% and 14%
same,Population Mitotic Cells (%),[1],17% and 18%
same,Population Normal (%),[1],95% and 97%
same,Population Pyknosed Nuclei (%),[1],11% and 10%
same,Population Tubulin-Different-Phenotype (%),[1],3% and 7%
same,Total Cell Count,[1],261 and 105
same,Population Apoptotic (%),[2],86% and 33%
same,Population Fragmented Nuclei (%),[2],26% and 28%
same,Population Healthy Nuclei (%),[2],65%
same,Population Hoechst High Intensity Objects (%),[2],1% and 2%
same,Population Membrane Permeable-Phenotype (%),[2],13% and 5%
same,Population Mitochondria Different-Phenotype (%),[2],3% and 6%
same,Population Normal (%),[2],98% and 97%
same,Population Pyknosed Nuclei (%),[2],8% and 6%
same,Population Tubulin-Different-Phenotype (%),[2],3% and 6%
same,Total Cell Count,[2],270 and 91
same,Population Apoptotic (%),[3],77% and 93%
same,Population Fragmented Nuclei (%),[3],25% and 20%
same,Population Healthy Nuclei (%),[3],67% and 64%
same,Population Hoechst High Intensity Objects (%),[3],3% and 4%
same,Population Membrane Permeable-Phenotype (%),[3],5% and 10%
same,Population Normal (%),[3],96% and 95%
same,Population Pyknosed Nuclei (%),[3],7% and 15%
same,Population Tubulin-Different-Phenotype (%),[3],2% and 10%
same,Total Cell Count,[3],301 and 111
same,Population Apoptotic (%),[4],80% and 83%
same,Population Fragmented Nuclei (%),[4],25%
same,Population Healthy Nuclei (%),[4],68%
same,Population Hoechst High Intensity Objects (%),[4],1%
same,Population Membrane Permeable-Phenotype (%),[4],3% and 4%
same,Population Mitochondria Different-Phenotype (%),[4],3% and 2%
same,Population Mitotic Cells (%),[4],19% and 16%
same,Population Normal (%),[4],98%
same,Population Pyknosed Nuclei (%),[4],6%
same,Population Tubulin-Different-Phenotype (%),[4],2% and 7%
same,Population Apoptotic (%),[5],78% and 93%
same,Population Fragmented Nuclei (%),[5],20% and 25%
same,Population Healthy Nuclei (%),[5],68% and 62%
same,Population Hoechst High Intensity Objects (%),[5],3% and 1%
same,Population Membrane Permeable-Phenotype (%),[5],3% and 13%
same,Population Mitochondria Different-Phenotype (%),[5],2% and 11%
same,Population Normal (%),[5],96% and 98%
same,Population Pyknosed Nuclei (%),[5],10% and 11%
same,Population Tubulin-Different-Phenotype (%),[5],1% and 10%
same,Total Cell Count,[5],416 and 142
same,Population Apoptotic (%),[6],80% and 93%
same,Population Fragmented Nuclei (%),[6],19% and 18%
same,Population Healthy Nuclei (%),[6],70% and 68%
same,Population Hoechst High Intensity Objects (%),[6],2% and 5%
same,Population Membrane Permeable-Phenotype (%),[6],3%
same,Population Mitochondria Different-Phenotype (%),[6],2% and 6%
same,Population Normal (%),[6],97% and 94%
same,Population Pyknosed Nuclei (%),[6],9% and 12%
same,Population Tubulin-Different-Phenotype (%),[6],1% and 6%
